ChEMBL document CHEMBL3112527, “Quinoline-pyrimidine hybrids: synthesis, antiplasmodial activity, SAR, and mode of action studies” (J Med Chem, 2014)
≈ marks a conversion by molar mass, not a printed value. Calls of active or inactive are those of the source. The calls are words filed in the database; no cut-off is given here.

Tests used:
[1] = Aqueous solubility of the compound in PBS buffer at pH 7.4 after 24 hrs by HPLC analysis; type: physicochemical; details: pH 7.4, 24 h
[2] = system: Human alphaherpesvirus 3; assay: Antiviral activity against Varicella-zoster virus infected in HEL cells assessed as inhibition of virus-induced cytopathicity; type: functional, organism-based
[3] = system: Punta Toro virus; assay: Antiviral activity against Punta Toro virus infected in African green monkey Vero cells assessed as inhibition of virus-induced cytopathicity; type: functional, organism-based
Method in brief: (§1)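 Confluent monolayers (HEL, Vero, HeLa or CrFK, as applicable) were inoculated with 100 CCID50 of virus, with 1 CCID50 being the dose that infects 50% of cultures. Infection ran in the presence of varying compound concentrations. Inhibition of virus-induced cytopathicity was scored against infected cultures left untreated.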

[4] = Solubility of the compound in octanol at pH 7.4 by HPLC analysis; type: physicochemical
[5] = n-octanol-PBS buffer distribution coefficient, log D of the compound at pH 7.4 after 24 hrs by HPLC analysis; type: physicochemical
[6] = system: Influenza A virus; assay: Antiviral activity against influenza A virus H1N1 infected in MDCK cells assessed as inhibition of virus-induced cytopathicity; type: functional, organism-based
Method in brief: (§2)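 Confluent monolayers in 96-well plates were inoculated with 100 CCID50 of virus in the presence of varying concentrations of compound. Read-out was inhibition of virus-induced cytopathicity, compared with untreated infected cultures. Cytotoxicity was judged microscopically or by MTT viability staining.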

[7] = system: Mammalian orthoreovirus 1; assay: Antiviral activity against Reovirus 1 infected in African green monkey Vero cells assessed as inhibition of virus-induced cytopathicity; type: functional, organism-based; method in brief: as §1
[8] = system: Sindbis virus; assay: Antiviral activity against Sindbis virus infected in African green monkey Vero cells assessed as inhibition of virus-induced cytopathicity; type: functional, organism-based
[9] = Selectivity index, ratio of CC50 for cat CRFK cells to IC50 for chloroquine-resistant asexual erythrocytic stage of Plasmodium falciparum Dd2; type: functional
Method in brief: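 Ratio of CRFK CC50 (μM) to Dd2 IC50 […]. CC50 is the 50% cytotoxic concentration in feline kidney CRFK cells, measured as cell viability by colorimetric formazan-based MTS assay. Dd2 IC50 is from the parasite LDH growth-inhibition assay.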

[10] = system: Human alphaherpesvirus 1; assay: Antiviral activity against thymidine kinase-negative acyclovir-resistant HSV-1 KOS infected in HEL cells assessed as inhibition of virus-induced cytopathicity; type: functional, organism-based; method in brief: as §2
[11] = system: Coxsackievirus B4; assay: Antiviral activity against Coxsackievirus B4 infected in human HeLa cells assessed as inhibition of virus-induced cytopathicity; type: functional, organism-based; method in brief: as §1
[12] = Cytotoxicity against cat CRFK cells assessed as cell viability by MTS assay; type: cell-based, Felis catus
Method in brief: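 CRFK cells were exposed to varying sample concentrations. Cell viability was measured with the colorimetric formazan-based MTS assay, and the 50% cytotoxic concentration (CC50) was derived from it.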

[13] = system: Plasmodium falciparum; assay: Antiplasmodial activity against chloroquine-sensitive asexual erythrocytic stage of Plasmodium falciparum D10 assessed as parasite growth inhibition by lactate dehydrogenase assay; type: functional, organism-based
Method in brief: (§3)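 Parasite lactate dehydrogenase assay (modified Makler method). Samples held as 20 mg/mL stocks in DMSO, diluted on test day. Full dose-response: starting at 10 μg/mL, 2-fold serial dilution in complete medium over 10 concentrations down to 0.02 μg/mL. Chloroquine, artesunate and MMV390048 served as references. IC50 from nonlinear dose-response curve fitting; mean of three independent experiments.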

[14] = system: Felid alphaherpesvirus 1; assay: Antiviral activity against Feline herpesvirus infected in cat CRFK cells assessed as inhibition of virus-induced cytopathicity; type: functional, organism-based; method in brief: as §1
[15] = system: Human alphaherpesvirus 1; assay: Antiviral activity against HSV-1 KOS infected in HEL cells assessed as inhibition of virus-induced cytopathicity; type: functional, organism-based; method in brief: as §1
[16] = system: Feline coronavirus; assay: Antiviral activity against Feline coronavirus infected in cat CRFK cells assessed as inhibition of virus-induced cytopathicity; type: functional, organism-based; method in brief: as §1
[17] = system: Plasmodium falciparum; assay: Antiplasmodial activity against chloroquine-resistant asexual erythrocytic stage of Plasmodium falciparum Dd2 assessed as parasite growth inhibition by lactate dehydrogenase assay; type: functional, organism-based; method in brief: as §3
[18] = system: Vesicular stomatitis virus; assay: Antiviral activity against Vesicular stomatitis virus infected in human HeLa cells assessed as inhibition of virus-induced cytopathicity; type: functional, organism-based; method in brief: as §2
[19] = system: Respiratory syncytial virus; assay: Antiviral activity against Respiratory syncytial virus infected in human HeLa cells assessed as inhibition of virus-induced cytopathicity; type: functional, organism-based; method in brief: as §1
[20] = system: Influenza A virus H3N2; assay: Antiviral activity against Influenza A virus H3N2 infected in MDCK cells assessed as inhibition of virus-induced cytopathicity; type: functional, organism-based; method in brief: as §2
[21] = system: Human betaherpesvirus 5; assay: Antiviral activity against Cytomegalovirus AD169 infected in HEL cells assessed as inhibition of virus-induced cytopathicity; type: functional, organism-based
[22] = system: Coxsackievirus B4; assay: Antiviral activity against Coxsackievirus B4 infected in African green monkey Vero cells assessed as inhibition of virus-induced cytopathicity; type: functional, organism-based; method in brief: as §1
[23] = system: Human respirovirus 3; assay: Antiviral activity against parainfluenza virus 3 infected in African green monkey Vero cells assessed as inhibition of virus-induced cytopathicity; type: functional, organism-based; method in brief: as §1
[24] = system: Vesicular stomatitis virus; assay: Antiviral activity against Vesicular stomatitis virus infected in HEL cells assessed as inhibition of virus-induced cytopathicity; type: functional, organism-based; method in brief: as §2
[25] = system: Vaccinia virus; assay: Antiviral activity against Vaccinia virus infected in HEL cells assessed as inhibition of virus-induced cytopathicity; type: functional, organism-based; details: Orthopoxvirus vaccinia; method in brief: as §2
[26] = system: Human betaherpesvirus 5; assay: Antiviral activity against Cytomegalovirus Davis infected in HEL cells assessed as inhibition of virus-induced cytopathicity; type: functional, organism-based
[27] = system: Human alphaherpesvirus 2; assay: Antiviral activity against HSV-2 G infected in HEL cells assessed as inhibition of virus-induced cytopathicity; type: functional, organism-based; details: strain G; method in brief: as §1
[28] = Cytotoxicity against human HeLa cells assessed as alteration of cell morphology by microscopic analysis; type: cell-based; details: read-out: MIC
Method in brief: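 Cells (Vero, HEL, MDCK or HeLa) were exposed to a range of sample concentrations. The value reported is the concentration required to cause a microscopically detectable alteration of normal cell morphology.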

SMILES	solubility [1] [µM]	inhibition [2]	inhibition [3]	solubility [4] [µM]	logD at 24 h [5]	inhibition [6]	inhibition [7]	inhibition [8]	inhibition [10]	inhibition [11]	CC50 [12] [µM]	IC50 [13] [nM]	inhibition [14]	inhibition [15]	inhibition [16]	inhibition [18]	inhibition [19]	inhibition [20]	inhibition [21]	inhibition [22]	other results
Clc1ccc2c(NCCCOc3nccc(Cl)n3)ccnc2c1	0.2 (≈ 0.0698 µg/mL)	inactive	inactive	2.19 (≈ 0.765 µg/mL)	1.04	inactive	inactive	inactive	inactive	inactive	> 100	304	inactive	inactive	inactive	inactive	inactive	inactive	inactive	inactive	Ratio CC50/IC50 [9]: >490; IC50 [17]: 204 nM; inhibition [23]: inactive; inhibition [24]: inactive; inhibition [25]: inactive; inhibition [26]: inactive; inhibition [27]: inactive; MCC [28]: > 100 µM
Clc1ccc2c(NCCCCCCCCNc3ccnc(Cl)n3)ccnc2c1	0.08 (≈ 0.0335 µg/mL)	inactive	inactive	2.41 (≈ 1.01 µg/mL)	1.48	inactive	inactive	inactive	inactive	inactive	8	912	inactive	inactive	inactive	inactive	inactive	inactive	inactive	inactive	Ratio CC50/IC50 [9]: 9; IC50 [17]: 883 nM; inhibition [23]: inactive; inhibition [24]: inactive; inhibition [25]: inactive; inhibition [26]: inactive; inhibition [27]: inactive; MCC [28]: 4 µM
Clc1ccc2c(NCCCNc3ccnc(Cl)n3)ccnc2c1	0.6 (≈ 0.209 µg/mL)	inactive	inactive	1.01 (≈ 0.352 µg/mL)	0.229	inactive	inactive	inactive	inactive	inactive	> 100	270	inactive	inactive	inactive	inactive	inactive	inactive	inactive	inactive	Ratio CC50/IC50 [9]: >483; IC50 [17]: 207 nM; inhibition [23]: inactive; inhibition [24]: inactive; inhibition [25]: inactive; inhibition [26]: inactive; inhibition [27]: inactive; MCC [28]: > 100 µM
Clc1ccc2c(NCCCNc3nccc(Cl)n3)ccnc2c1	0.4 (≈ 0.139 µg/mL)	inactive	inactive	1.81 (≈ 0.63 µg/mL)	0.657	inactive	inactive	inactive	inactive	inactive	> 100	244	inactive	inactive	inactive	inactive	inactive	inactive	inactive	inactive	Ratio CC50/IC50 [9]: >209; IC50 [17]: 478 nM; inhibition [23]: inactive; inhibition [24]: inactive; inhibition [25]: inactive; inhibition [26]: inactive; inhibition [27]: inactive; MCC [28]: > 100 µM
Clc1ccc2c(NCCCCCCCCNc3nccc(Cl)n3)ccnc2c1	0.09 (≈ 0.0377 µg/mL)	inactive	inactive	2.91 (≈ 1.22 µg/mL)	1.51	inactive	inactive	inactive	inactive	inactive	10	1060	inactive	inactive	inactive	inactive	inactive	inactive	inactive	inactive	inhibition [23]: inactive; inhibition [24]: inactive; inhibition [25]: inactive; inhibition [26]: inactive; inhibition [27]: inactive; MCC [28]: 20 µM
